Data on one compound can be found in ChEMBL document CHEMBL1124031, “6-[18F]fluorometaraminol: a radiotracer for in vivo mapping of adrenergic nerves of the heart” (J Med Chem, 1988).

The species entered for data set [1] is Rattus norvegicus. Kind of data set: Concentration of compound in left ventricle of rats, pretreated with desmethylimipramine, assessed using [18F]- as radiotracer;Dose/g. In kind it is ADME, organism-based, Heart left ventricle. As to conditions: in vivo. The method, boiled down: (§1)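 Female Sprague–Dawley rats (230–290 g) got DMI·HCl 10 mg/kg ip, or an equal volume of saline ip for controls, 30 min before iv [18F] tracer (5 µCi). Killed 1.5 h after tracer. Duplicate tissue samples were weighed and gamma counted. Values are decay-corrected % dose/g normalized to 250 g body weight, mean ± SEM, four rats per group.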

Data set [2] is filed under the species Rattus norvegicus. Nature of the data set: Concentration of compound in spleen of rats, pretreated with desmethylimipramine, assessed using [18F]- as radiotracer;Dose/g. In kind it is ADME, organism-based. The conditions noted are these: in vivo. The procedure, abridged: as §1
The species named for data set [3] is Rattus norvegicus. Kind of data set: Concentration of compound in liver of rats, pretreated with desmethylimipramine, assessed using [18F]- as radiotracer;Dose/g. The conditions noted are these: in vivo. In kind it is ADME, organism-based. The method, boiled down:
as §1

The species entered for data set [4] is Rattus norvegicus. Kind of data set: Desmethylimipramine blockade of compound with [3H]NE as radiotracer, and percentage change was measured in rat right atrium. In kind it is functional, Cardiac atrium. The procedure, abridged:
(§2)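 Comparison study with [3H]NE (levo-[7-3H], 15–20 Ci/mmol) as tracer in female Sprague–Dawley rats (230–290 g). Rats were pretreated with DMI·HCl 10 mg/kg ip, or an equal volume of saline ip, 30 min before iv tracer. Value is the percent change in tissue tracer concentration versus saline controls; five rats per group.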

The species entered for data set [5] is Rattus norvegicus. Kind of data set: Desmethylimipramine blockade of compound with [3H]NE as radiotracer, and percentage change was measured in rat blood. In kind it is functional. The procedure, abridged:
as §2

The species named for data set [6] is Rattus norvegicus. Kind of data set: Desmethylimipramine blockade of compound with [3H]NE as radiotracer, and percentage change was measured in rat right ventricle. In kind it is functional, Heart right ventricle. The procedure, abridged: as §2
For data set [7], the species on record is Rattus norvegicus. Kind of data set: Concentration of compound in right atrium of rats, pretreated with desmethylimipramine, assessed using [18F]- as radiotracer;Dose/g. In kind it is ADME, organism-based, Cardiac atrium. The conditions noted are these: in vivo. The procedure, abridged: as §1
For data set [8], the species on record is Rattus norvegicus. Nature of the data set: Concentration of compound in right ventricle of rats, pretreated with desmethylimipramine, assessed using [18F]- as radiotracer;Dose/g. In kind it is ADME, organism-based, Heart right ventricle. As to conditions: in vivo. The method, boiled down: as §1
For data set [9], the species on record is Rattus norvegicus. Kind of data set: Concentration of compound in left atrium of rats, pretreated with desmethylimipramine, assessed using [18F]- as radiotracer;Dose/g. In kind it is ADME, organism-based, Cardiac atrium. As to conditions: in vivo. The method, boiled down: as §1
The species entered for data set [10] is Rattus norvegicus. Nature of the data set: Concentration of compound in blood of rats, pretreated with desmethylimipramine, assessed using [18F]- as radiotracer;Dose/g. In kind it is ADME, organism-based. As to conditions: in vivo. The method, boiled down: as §1
The species named for data set [11] is Rattus norvegicus. Kind of data set: Desmethylimipramine blockade of compound with [3H]-NE as radiotracer, and percentage change was measured in rat left ventricle. In kind it is functional, Heart left ventricle. The method, boiled down:
as §2

For data set [12], the species on record is Rattus norvegicus. Kind of data set: Desmethylimipramine blockade of compound with [3H]NE as radiotracer, and percentage change was measured in rat spleen. In kind it is functional. The method, boiled down:
as §2

The species entered for data set [13] is Rattus norvegicus. Nature of the data set: Desmethylimipramine blockade of compound with [3H]NE as radiotracer, and percentage change was measured in rat left atrium. In kind it is functional, Cardiac atrium. The procedure, abridged: as §2

As for `CC(N)C(O)c1cc(O)ccc1F` (stereo not drawn), the Dose in data set [1] stood at 0.15%; in [2] it was 0.2%; in data set [3], 0.77%; in [7] it was 0.24%; in data set [8], 0.2%; in [9] it was 0.24%. Further, in data set [10], the Dose turned out to be 0.12%. For the same compound, the Change in [4] is recorded as -95%; in data set [5] it was 55%; in data set [6], -96%; in data set [11] it was -97%; in [12] it was -86%; in data set [13], -95%.
